Data set [1] has as its system Enterovirus A71. As to the kind of experiment: Antiviral activity against Enterovirus A71 Laos2011 HFMD18T infected in human RD cells assessed as reduction in viral replication incubated for 72 hrs by RT-qPCR analysis. Particulars: Enterovirus A. Format: functional, organism-based. In general terms: Quantitative PCR measures a nucleic acid by following its amplification.

Data set [2] has as its system Enterovirus A71. Put plainly: Antiviral activity against Enterovirus A71 Laos2011 HFMD18T infected in human MRC5 cells assessed as reduction in viral replication incubated for 72 hrs by RT-qPCR analysis. Format: functional, organism-based. Particulars: Enterovirus A, MRC5, 72 h.
Data set [3] is described as follows: Cytotoxicity against human MRC5 cells. Format: toxicity, cell-based. In a few lines:
(§1)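 CC50 was measured in parallel on compound-treated uninfected cells, run alongside the antiviral assay. Cells were seeded one day ahead in assay medium with 2.5 % FBS (RD at 50000 cells/well) and held at 37 °C, 5 % CO2; MRC-5 were grown in BME with 10 % FBS. Compounds were added as eight ½ dilutions. CC50 came from nonlinear regression (log(inhibitor) vs response, variable slope, three parameters); median ± std of two independent experiments.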

Data set [4] in a line: Cytotoxicity against human RD cells. The data set is classed as toxicity, cell-based. In a few lines: as §1
Data set [5] is described as follows: Selectivity index, ratio of CC50 for cytotoxicity against human MRC5 cells to EC50 for antiviral activity against Enterovirus A71 infected in human MRC5 cells. The data set is classed as toxicity, cell-based. Particulars: read-out: Selectivity Index.
Data set [6] in a line: Cytotoxicity against Chinese hamster CHO cells.
A short description of data set [7]: Selectivity index, ratio of CC50 for cytotoxicity against human RD cells to EC50 for antiviral activity against Enterovirus A71 infected in human RD cells.
The subject of a further data set is Human echovirus 30. As to the kind of experiment: Antiviral activity against Echovirus 30 strain UVE/E-30/2013/FR/4-MRS2013 infected in human MRC5 cells assessed as […]. The data set is classed as functional, organism-based, Echovirus E30. Particulars: Enterovirus B, UVE/E-30/2013/FR/4-MRS2013, MRC5. The procedure, abridged: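 MRC-5 cells seeded the day before infection in assay medium with 2.5 % FBS. After 24 h, compounds added as eight ½ dilutions, then virus added. On day 3 post-infection, supernatant harvested and viral RNA quantified by RT-qPCR (pan-enterovirus probe/primers, synthetic RNA standard curve). Inhibition calculated relative to four virus control wells per plate. EC50 obtained by nonlinear regression (log(inhibitor) vs response, variable slope, three parameters); two independent experiments.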

Another data set has as its system Coxsackievirus. As to the kind of experiment: Antiviral activity against Coxsackievirus A24 UVE/CV-A24/2010/LA/HFMK14 infected in human MRC5 cells assessed as […]. The data set is classed as functional, organism-based. Particulars: UVE/CV-A24/2010/LA/HFMK14, MRC5.
The nature of data set [8]: Selectivity index, ratio of CC50 for cytotoxicity against human MRC5 cells to EC50 for antiviral activity against Coxsackievirus A24 UVE/CV-A24/2010/LA/HFMK14 infected in human MRC5 cells. The data set is classed as toxicity, cell-based. Particulars: read-out: Selectivity Index. In a few lines:
(§2)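 In MRC-5 cells, SI = CC50/EC50. EC50 comes from the 3-day RT-qPCR viral RNA inhibition assay with eight ½ dilutions. CC50 was measured in parallel on compound-treated uninfected MRC-5 cells. Both values derived by nonlinear regression (three-parameter, variable slope); two independent experiments.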

Data set [9] is described as follows: Selectivity index, ratio of CC50 for cytotoxicity against human MRC5 cells to EC50 for antiviral activity against Echovirus 30 strain UVE/E-30/2013/FR/4-MRS2013 infected in human MRC5 cells. Particulars: read-out: Selectivity Index. The data set is classed as toxicity, cell-based. The procedure, abridged:
as §2

The subject of data set [10] is Enterovirus A71. As to the kind of experiment: Antiviral activity against Enterovirus A71 Laos2011 HFMD18T infected in human RD cells assessed as RNA copies measured per ml of supernatant at 10 uM pretreated 1 hr before infection measured after 72 hrs relative to control. Format: functional.
The test system of data set [11] is Enterovirus A71. Put plainly: Antiviral activity against Enterovirus A71 Laos2011 HFMD18T infected in human RD cells assessed as RNA copies measured per ml of supernatant at 10 uM treated at time of infection measured after 72 hrs. Format: functional.
The test system of data set [12] is Enterovirus A71. Put plainly: Antiviral activity against Enterovirus A71 Laos2011 HFMD18T infected in human RD cells assessed as RNA copies measured per ml of supernatant at 10 uM treated 4 hr post infection measured after 72 hrs. Format: functional.
In data set [13] the test system is Enterovirus A71. Put plainly: Antiviral activity against Enterovirus A71 Laos2011 HFMD18T infected in human RD cells assessed as inhibition of viral RNA measured per ml of supernatant at 10 uM pretreated 1 hr before infection measured after 72 hrs. The data set is classed as functional. Particulars: Enterovirus A.
For data set [14], the system named is Enterovirus A71. As to the kind of experiment: Antiviral activity against Enterovirus A71 Laos2011 HFMD18T infected in human RD cells assessed as inhibition of viral RNA copies measured per ml of supernatant at 10 uM treated at time of infection measured after 72 hrs. Particulars: Enterovirus A. Format: functional.
Data set [15] concerns Enterovirus A71. Put plainly: Antiviral activity against Enterovirus A71 Laos2011 HFMD18T infected in human RD cells assessed as inhibition of viral RNA copies measured per ml of supernatant at 10 uM treated 4 hr post infection measured after 72 hrs. Format: functional. Particulars: Enterovirus A.
In data set [16] the test system is Enterovirus A71. Put plainly: Antiviral activity against Enterovirus A71 Laos2011 HFMD18T infected in human RD cells assessed as inhibition of viral RNA copies measured per ml of supernatant at 10 uM measured after 72 hrs. Particulars: Enterovirus A.
Data set [17] deals with Enterovirus A71. Put plainly: Antiviral activity against Enterovirus A71 Laos2011 HFMD18T infected in human RD cells assessed as RNA copies measured per ml of supernatant at 10 uM treated 1 hr post infection measured after 72 hrs.

In the case of `CN(C)c1ccc(-c2ccc(CSc3ccc(-c4ccc5ccccc5c4)cn3)cc2)cc1`, the EC50 in the data set with Enterovirus A71 [1] is more than 40 µM.
As to `Nc1ncc(-c2ccc(CSc3ccc(-c4ccc(CO)cc4)cn3)cc2)cn1`, the EC50 in the data set on Enterovirus A71 [2] was less than 0.37 µM; with Enterovirus A71 [1] it was 24.7 µM. Further, the values for the CC50 in data set [3], in [4] and in data set [6] were more than 20 µM, 44.7 µM and 36.9 µM, respectively. In addition, the selectivity ratio in data set [5] is more than 54; in data set [7], 1.81.
In the case of `c1ncn(-c2ccc(CSc3ccc(-c4ccc5cn[nH]c5c4)cc3)cc2)n1`, in the data set with Enterovirus A71 [1], the EC50 was more than 40 µM.
Consider `c1ccc(Cn2cc(-c3ccc(CSc4ccc(-c5ccc6ccccc6c5)cn4)cc3)cn2)cc1`, for which the EC50 in the data set on Enterovirus A71 [1] is 22.3 µM.
`OCc1cccc(-c2ccc(SCc3ccc(-n4cncn4)cc3)nc2)c1`: the EC50 in the data set on Enterovirus A71 [2] stood at 22 µM; in the data set with Enterovirus A71 [1], 2.78 µM. Also, the CC50 in [3] and in data set [4] was more than 40 µM throughout. Moreover, the results for the selectivity ratio in data set [5] and in [7] were more than 1.8 and more than 14, respectively.
Regarding `COc1ncc(-c2ccc(CSc3ccc(-c4ccc(CO)cc4)cn3)cc2)cn1`, the 50% effective concentration (EC50) in the data set with Enterovirus A71 [1] was more than 40 µM.
On the same count and under the same terms, to `CN(C)c1ncc(-c2ccc(CSc3ccc(-c4ccc(CO)cc4)cn3)cc2)cn1` belongs more than 40 µM.
As for `OCc1ccc(-c2ccc(SCc3ccc(-c4cnc(N5CCOCC5)nc4)cc3)nc2)cc1`, the EC50 with Enterovirus A71 [1] is more than 40 µM.
In the case of `CCOc1noc2cc(OCCC3CCN(c4ccc(C)nn4)CC3)ccc12` [VAPENDAVIR], the CC50 is more than 20 µM in data set [3] and more than 63 µM in [4].
`Cn1cc(-c2ccc(CSc3ccc(-c4ccc5ccccc5c4)cn3)cc2)cn1`: the EC50 in the data set with Enterovirus A71 [2] stood at 22.4 µM; in the data set on Enterovirus A71 [1] it was 12 µM. Further, the CC50 in [3] and in data set [4] was more than 40 µM throughout. Moreover, the selectivity ratio in [5] is more than 1.8; in [7] it was more than 3.3.
With `OCc1ccc(-c2ccc(SCc3ccc(-n4cncn4)cc3)nc2)cc1`, in data set [3], the CC50 is more than 40 µM. Besides, the selectivity ratio in data set [5] was more than 181; in data set [8], more than 1.7. Further, the figures for the EC50 in the data set with Human echovirus 30 and in the data set on Coxsackievirus were more than 40 µM and 23.2 µM, respectively.
Take `c1ccc2c(-c3ccc(SCc4ccc(-n5cncn5)cc4)nc3)cccc2c1`: the EC50 in the data set with Enterovirus A71 [1] is more than 40 µM.
With `c1ccc2cc(-c3ccc(SCc4ccc(-n5cncn5)cc4)cc3)ncc2c1`, the EC50 in the data set with Enterovirus A71 [2] was determined as 1.15 µM; in the data set with Enterovirus A71 [1], 4.3 µM; in the data set with Human echovirus 30, 0.41 µM; with Coxsackievirus, 1.22 µM. In addition, the CC50 in data set [3] is more than 40 µM; in data set [4], 30.5 µM; in data set [6], 31.3 µM. Also, the selectivity ratio in data set [5] is more than 25; in data set [9], more than 100; in data set [8], more than 32; in data set [7] it was 6.62.
Regarding `c1ccc2cc(-c3ccc(SCc4ccc(-n5cncn5)cc4)nc3)ccc2c1`, the EC50 with Enterovirus A71 [2] was found to be 3.25 µM; in the data set on Enterovirus A71 [1], 1.86 µM; in the data set with Human echovirus 30, 0.4 µM; with Coxsackievirus it was 0.99 µM. Further, the CC50 in data set [3] was more than 40 µM; in [4] it was 23.5 µM; in [6], 43.2 µM. The selectivity ratio in [5] is more than 12; in [9], more than 100; in data set [8], more than 40; in data set [7], 15.4. Also, the Activity in the data set on Enterovirus A71 [10] was 1.5 log10/ml; in the data set on Enterovirus A71 [11], 1.25 log10/ml; with Enterovirus A71 [12] it was 0.7 log10/ml; with Enterovirus A71 [17], 1.14 log10/ml. Besides, the inhibition at 10 µM in the data set on Enterovirus A71 [13] is more than 90%; in the data set with Enterovirus A71 [14], more than 90%; in the data set with Enterovirus A71 [15], less than 90%; in the data set on Enterovirus A71 [16], more than 90%.
With `c1ccc2cc(-c3ccc(SCc4ccc(-n5cncn5)cc4)cc3)ccc2c1`, the EC50 in the data set on Enterovirus A71 [1] is more than 40 µM.
As to `O=C1NC(SCc2ccc(-n3cncn3)cc2)=N/C1=C\c1c[nH]c2ccccc12`, the figures for the EC50 with Enterovirus A71 [2] and with Enterovirus A71 [1] were more than 40 µM and 4.65 µM, respectively. Further, the CC50 stood at 96.3 µM in data set [4] and 33.6 µM in [6]. In addition, the selectivity ratio in [7] was 20.7.
Turning to `c1ncn(-c2ccc(CSc3ccc(-c4ccc5[nH]ccc5c4)cc3)cc2)n1`, the EC50 in the data set with Enterovirus A71 [1] is more than 40 µM.
Regarding `Cn1cc(-c2ccc(SCc3ccc(-n4cncn4)cc3)nc2)cn1`, the EC50 was 0.57 µM in the data set on Enterovirus A71 [2] and 4.38 µM in the data set with Enterovirus A71 [1].
Regarding `c1ccc2cc(-c3ccc(SCc4ccc(-n5cncn5)cc4)nc3)ncc2c1`, the EC50 was more than 20 µM in the data set with Enterovirus A71 [2] and 22.1 µM in the data set on Enterovirus A71 [1]. The compound further came in with a CC50 in [4] of more than 40 µM. For the same compound, in data set [7], the selectivity ratio is more than 1.8.
On to `CN(C)c1cccc(-c2ccc(CSc3ccc(-c4ccc5ccccc5c4)cn3)cc2)c1`, for which the EC50 in the data set with Enterovirus A71 [1] was more than 40 µM.
Same read-out and setting: with `c1ccc2oc(-c3ccc(SCc4ccc(-n5cncn5)cc4)cc3)cc2c1` the figure was more than 40 µM; with `CN1CCN(c2ncc(-c3ccc(CSc4ccc(-c5ccc(CO)cc5)cn4)cc3)cn2)CC1`, more than 40 µM; with `CCNc1ncc(-c2ccc(CSc3ccc(-c4ccc(CO)cc4)cn3)cc2)cn1`, more than 40 µM.
Take `Cc1noc(C)c1-c1ccc(CSc2ccc(-c3ccc4ccccc4c3)cn2)cc1`: the EC50 in the data set on Enterovirus A71 [2] is more than 40 µM; with Enterovirus A71 [1], 22.3 µM. For the same compound, the CC50 in data set [4] is more than 40 µM. In data set [7], the selectivity ratio was more than 1.8.

In general, EC50 refers to the concentration at which the effect is half-maximal. For orientation: CC50 means the concentration that lowers cell viability or growth by half. What is called inhibition is the percentage by which the read-out fell short of the control.
